Calls of active or inactive are those of the source.
Key:
Mus musculus [1] = experiment: Neurotoxicity in CF1 albino mouse at 30 mg/kg, ip after 4 hrs by rotarod test; assay type: toxicity, organism-based; conditions: in vivo
Outline: (§1)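 Rotarod neurotoxicity in male albino CF-1 mice dosed ip with compound suspended in 0.5% methylcellulose. Animal placed on a 1 inch diameter knurled plastic rod rotating at 6 rpm. Neurotoxicity scored when the animal falls off three times within 1 min. Readout is number of animals toxic/number tested at the stated time after dosing. TD50 with 95% confidence interval from the quantitative study.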

Mus musculus [2] = experiment: Neurotoxicity in CF1 albino mouse at 100 mg/kg, ip after 4 hrs by rotarod test; assay type: toxicity, organism-based; conditions: in vivo; outline: as §1
Mus musculus [3] = experiment: Anticonvulsant activity in CF1 albino mouse assessed as protection against maximal electroshock-induced seizure at 30 mg/kg, ip after 4 hrs; assay type: functional, organism-based
Outline: (§2)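 Male CF-1 mice dosed ip as suspension in 0.5% methylcellulose. Corneal electrodes deliver 60 Hz alternating current, 50 mA for […], after a drop of 0.5% tetracaine HCl in 0.9% NaCl per eye. Protection means abolition of hindlimb tonic extension; scored as protected/tested, or ED50 with 95% confidence interval.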

Mus musculus [4] = experiment: Neurotoxicity in CF1 albino mouse at 30 mg/kg, ip after 0.25 to 4 hrs by rotarod test; assay type: toxicity, organism-based; conditions: in vivo; outline: as §1
Mus musculus [5] = experiment: Anticonvulsant activity in CF1 albino mouse assessed as protection against 6 Hz-psychomotor-induced seizure at 50 mg/kg, ip after 4 hrs; assay type: functional, organism-based
Outline: (§3)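 Male CF-1 mice, ip suspension in 0.5% methylcellulose. Corneal stimulation 0.2 ms monopolar rectangular pulses at 6 Hz, 32 mA for 3 s via constant-current device; mice without minimal clonic phase seizure counted protected. Groups of four; read at 0.25, 0.5, 1, 2, 4 h; result as protected/tested.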

Mus musculus [6] = experiment: Anticonvulsant activity in CF1 albino mouse assessed as protection against 6 Hz-psychomotor-induced seizure at 50 mg/kg, ip after 0.25 hrs; assay type: functional, organism-based; outline: as §3
Mus musculus [7] = experiment: Anticonvulsant activity in CF1 albino mouse assessed as protection against 6 Hz-psychomotor-induced seizure at 30 mg/kg, ip after 0.25 to 4 hrs; assay type: functional, organism-based; outline: as §3
Mus musculus [8] = experiment: Neurotoxicity in CF1 albino mouse at 300 mg/kg, ip after 4 hrs by rotarod test; assay type: toxicity, organism-based; conditions: in vivo; outline: as §1
Mus musculus [9] = experiment: Anticonvulsant activity in CF1 albino mouse assessed as protection against maximal electroshock-induced seizure at 30 mg/kg, ip after 0.5 hrs; assay type: functional, organism-based; outline: as §2
Mus musculus [10] = experiment: Anticonvulsant activity in CF1 albino mouse assessed as protection against subcutaneous pentetrazole-induced seizure at 30 mg/kg, ip after 0.5 hrs; assay type: functional, organism-based
Outline: (§4)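 Male CF-1 mice, ip in 0.5% methylcellulose; pentetrazole at CD97 (85 mg/kg) injected subcutaneously in a loose fold of neck skin. Observed 30 min; absence of even a threshold seizure (single clonic spasm lasting at least 5 s) counted as protection. Scored protected/tested, or ED50.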

Mus musculus [11] = experiment: Anticonvulsant activity in CF1 albino mouse assessed as protection against maximal electroshock-induced seizure at 3 mg/kg, ip after 0.5 hrs; assay type: functional, organism-based; outline: as §2
Mus musculus [12] = experiment: Anticonvulsant activity in CF1 albino mouse assessed as protection against maximal electroshock-induced seizure at 100 mg/kg, ip after 0.5 hrs; assay type: functional, organism-based; outline: as §2
Mus musculus [13] = experiment: Neurotoxicity in CF1 albino mouse at 10 mg/kg, ip after 0.5 hrs by rotarod test; assay type: toxicity, organism-based; conditions: in vivo
Outline: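 Rotarod neurotoxicity in male CF-1 mice dosed ip as 0.5% methylcellulose suspension: mouse placed on 1 inch knurled rod rotating at 6 rpm; toxicity when the animal falls off three times within 1 min, with other signs noted. Scored as toxic/tested at 0.5 h and 4 h.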

Mus musculus [14] = experiment: Anticonvulsant activity in CF1 albino mouse assessed as protection against 6 Hz-psychomotor-induced seizure at 50 mg/kg, ip after 0.5 hrs; assay type: functional, organism-based; outline: as §3
Histamine H3 receptor = Histamine H3 receptor (Homo sapiens, UniProt Q9Y5N1); experiment: Displacement of [3H]-Nalpha-methylhistamine from human recombinant histamine H3 receptor expressed in HEK293 cells after 90 mins; assay type: cell-based
Chain of Histamine H3 receptor (Q9Y5N1 whole entry): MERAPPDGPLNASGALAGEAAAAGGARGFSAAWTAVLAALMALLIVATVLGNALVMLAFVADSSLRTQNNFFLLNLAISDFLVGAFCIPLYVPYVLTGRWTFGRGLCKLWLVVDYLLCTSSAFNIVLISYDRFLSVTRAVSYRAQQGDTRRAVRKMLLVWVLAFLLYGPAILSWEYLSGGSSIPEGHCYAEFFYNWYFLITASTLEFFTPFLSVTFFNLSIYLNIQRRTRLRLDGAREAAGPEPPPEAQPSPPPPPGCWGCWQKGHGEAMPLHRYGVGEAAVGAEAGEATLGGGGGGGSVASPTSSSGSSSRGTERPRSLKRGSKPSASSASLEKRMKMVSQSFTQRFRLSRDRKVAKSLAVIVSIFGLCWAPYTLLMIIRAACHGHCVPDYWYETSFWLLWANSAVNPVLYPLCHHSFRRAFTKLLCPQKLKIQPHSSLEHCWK

Mus musculus [15] = experiment: Neurotoxicity in CF1 albino mouse assessed as unable to grasp rotarod and death at 100 mg/kg, ip after 0.5 hrs by rotarod test; assay type: toxicity, organism-based; conditions: in vivo
Outline: (§5)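 Male albino CF-1 mice dosed ip with compound suspended in 0.5% methylcellulose, then placed on a 1-inch knurled plastic rod turning at 6 rpm. A fall three times within 1 min counted as neurotoxicity. Observations were made at 0.5 h and 4 h after dosing. Result given as animals showing toxicity per animals tested, with the kind of toxicity recorded.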

Mus musculus [16] = experiment: Anticonvulsant activity in CF1 albino mouse assessed as protection against subcutaneous pentetrazole-induced seizure at 30 mg/kg, ip after 4 hrs; assay type: functional, organism-based; outline: as §4
Mus musculus [17] = experiment: Neurotoxicity in CF1 albino mouse at 3 mg/kg, ip after 0.5 hrs by rotarod test; assay type: toxicity, organism-based; conditions: in vivo; outline: as §1
Mus musculus [18] = experiment: Neurotoxicity in CF1 albino mouse assessed as death at 300 mg/kg, ip after 0.5 hrs by rotarod test; assay type: toxicity, organism-based; conditions: in vivo; outline: as §5
Mus musculus [19] = experiment: Anticonvulsant activity in CF1 albino mouse assessed as protection against 6 Hz-psychomotor-induced seizure at 50 mg/kg, ip after 1 hr; assay type: functional, organism-based; outline: as §3
Mus musculus [20] = experiment: Anticonvulsant activity in CF1 albino mouse assessed as protection against maximal electroshock-induced seizure at 10 mg/kg, ip after 0.5 hrs; assay type: functional, organism-based; outline: as §2
Mus musculus [21] = experiment: Anticonvulsant activity in CF1 albino mouse assessed as protection against subcutaneous pentetrazole-induced seizure at 100 mg/kg, ip after 0.5 hrs; assay type: functional, organism-based; outline: as §4
Mus musculus [22] = experiment: Anticonvulsant activity in CF1 albino mouse assessed as protection against 6 Hz-psychomotor-induced seizure at 50 mg/kg, ip after 2 hrs; assay type: functional, organism-based; outline: as §3
Mus musculus [23] = experiment: Anticonvulsant activity in ip dosed CF1 albino mouse assessed as protection against subcutaneous pentetrazole-induced seizure after 0.25 hrs; assay type: functional; outline: as §4
Mus musculus [24] = experiment: Protective index, ratio of TD50 for ip dosed CF1 albino mouse to ED50 for ip dosed CF1 albino mouse assessed as protection against maximal electroshock-induced seizure after 0.25 hrs; assay type: functional
Mus musculus [25] = experiment: Anticonvulsant activity in ip dosed CF1 albino mouse assessed as protection against maximal electroshock-induced seizure after 0.25 hrs; assay type: functional; outline: as §2
Mus musculus [26] = experiment: Neurotoxicity in CF1 albino mouse at 50 mg/kg, ip after 4 hrs by rotarod test; assay type: toxicity, organism-based; conditions: in vivo; outline: as §1
Mus musculus [27] = experiment: Neurotoxicity in CF1 albino mouse at 50 mg/kg, ip after 0.25 hrs by rotarod test; assay type: toxicity, organism-based; conditions: in vivo; outline: as §1
Mus musculus [28] = experiment: Neurotoxicity in CF1 albino mouse at 50 mg/kg, ip after 2 hrs by rotarod test; assay type: toxicity, organism-based; conditions: in vivo; outline: as §1
Mus musculus [29] = experiment: Anticonvulsant activity in CF1 albino mouse assessed as protection against maximal electroshock-induced seizure at 100 mg/kg, ip after 4 hrs; assay type: functional, organism-based; outline: as §2
Mus musculus [30] = experiment: Neurotoxicity in CF1 albino mouse at 30 mg/kg, ip after 0.5 hrs by rotarod test; assay type: toxicity, organism-based; conditions: in vivo; outline: as §1
Rattus norvegicus = experiment: Anticonvulsant activity in Sprague-Dawley rat assessed as protection against maximal electroshock-induced seizure at 30 mg/kg, po; assay type: functional
Mus musculus [31] = experiment: Neurotoxicity in CF1 albino mouse at 50 mg/kg, ip after 1 hr by rotarod test; assay type: toxicity, organism-based; conditions: in vivo; outline: as §1
Mus musculus [32] = experiment: Anticonvulsant activity in CF1 albino mouse assessed as protection against subcutaneous pentetrazole-induced seizure at 100 mg/kg, ip after 4 hrs; assay type: functional, organism-based; outline: as §4

| SMILES | Activity (Mus musculus [1]) | Activity (Mus musculus [2]) | Activity (Mus musculus [3]) | Activity (Mus musculus [5]) | Activity (Mus musculus [6]) | Activity (Mus musculus [8]) | Activity (Mus musculus [9]) | Activity (Mus musculus [10]) | Activity (Mus musculus [11]) | Activity (Mus musculus [12]) | Activity (Mus musculus [13]) | Ki (Histamine H3 receptor) | Activity (Mus musculus [15]) | Activity (Mus musculus [16]) | Activity (Mus musculus [17]) | Activity (Mus musculus [18]) | Activity (Mus musculus [20]) | Activity (Mus musculus [21]) | Activity (Mus musculus [29]) | Activity (Mus musculus [30]) | further results |
| --- | --- | --- | --- | --- | --- | --- | --- | --- | --- | --- | --- | --- | --- | --- | --- | --- | --- | --- | --- | --- | --- |
| Clc1cccc(OCCCCCCN2CCCCCC2)c1.O=C(O)C(=O)O | Non-toxic | Non-toxic | inactive | inactive | inactive | Non-toxic | Active | inactive | inactive | Active | Non-toxic | 0.293 µM | Toxic | inactive | Non-toxic | Toxic | inactive | inactive | – | – | Activity (Mus musculus [4]): Non-toxic; Activity (Mus musculus [7]): inactive; Activity (Mus musculus [14]): inactive; Activity (Mus musculus [19]): inactive; Activity (Mus musculus [22]): inactive |
| CCCC(CCC)C(=O)O [VALPROIC ACID] | – | – | – | – | – | – | – | – | – | – | – | – | – | – | – | – | – | – | – | – | ED50 (Mus musculus [23]): 220 mg/kg |
| Nc1nnc(-c2cccc(Cl)c2Cl)c(N)n1 [LAMOTRIGINE] | – | – | – | – | – | – | – | – | – | – | – | – | – | – | – | – | – | – | – | – | ED50 (Mus musculus [23]): > 40 mg/kg; Ratio TD50/ED50 (Mus musculus [24]): 4; ED50 (Mus musculus [25]): 7.47 mg/kg |
| Clc1ccc(OCCCCCCCN2CCCCCC2)cc1.O=C(O)C(=O)O | Non-toxic | Non-toxic | inactive | inactive | inactive | Non-toxic | Active | inactive | inactive | Active | Non-toxic | 0.203 µM | Toxic | inactive | Non-toxic | – | inactive | – | Active | Non-toxic | Activity (Mus musculus [26]): Non-toxic; Activity (Mus musculus [27]): Non-toxic; Activity (Mus musculus [28]): Non-toxic; Activity (Rattus norvegicus): 25%; Activity (Mus musculus [22]): inactive |
| CC1CCN(CCCCCCOc2cccc(Cl)c2)CC1.O=C(O)C(=O)O | Non-toxic | Non-toxic | inactive | – | Active | Non-toxic | Active | inactive | inactive | Active | Non-toxic | 0.412 µM | – | inactive | Non-toxic | Toxic | inactive | – | Active | Non-toxic | Activity (Mus musculus [26]): Non-toxic; Activity (Mus musculus [28]): Non-toxic; Activity (Mus musculus [31]): Non-toxic; Activity (Rattus norvegicus): 25% |
| CC1CCCN(CCCCCCCOc2cccc(Cl)c2)C1.O=C(O)C(=O)O (stereo unspecified) | Non-toxic | Non-toxic | inactive | – | – | Non-toxic | inactive | inactive | – | Active | – | 0.466 µM | Toxic | inactive | – | Toxic | – | inactive | Active | Non-toxic | Activity (Mus musculus [32]): inactive |
